Rows were chosen to be rich in hits. Some 1.9% of all compounds tested hit in one or more screens of this group.
rRNA inh HTS – inhibitors of bacterial rRNA selective over humanized ribosomes; E. coli WT GFP vs humanized-ribosome RFP mutants, fluorescence, 24 h; stronger effect = lower value; DMSO median 0, no signal -100; GFP signal change (wild-type ribosome), % (no concentration beside the values); hit rate 1.6% among 350,000; AID 720706;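 active = significant combined selectivity score with lowered wild-type GFP, culture density cut under 30%, mutant RFP and density less affected; inactive = any of these conditions unmet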
PglD inh – blocks C. jejuni PglD acetyltransferase activity. purified PglD enzyme, DTNB colorimetric CoA detection. AID 602405. inhibition, % at 12.5 µM. hit rate 0.098% among 360,000; in the data active = inhibition above about 16%, passing the limit was not always enough; inconclusive = no clear call, values can overlap the other calls
Cneo AK release – causes C. neoformans cell lysis | lysis activity, % at 15 µM | adenylate kinase release luminescence, 4 h; normalised: neutral wells 0, clomiphene wells 100 | hit rate 0.2% among 360,000;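 active = mean lysis activity across replicates of at least 80%, whatever share of replicates individually reach that level; inactive = mean lysis activity below 80%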
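Schedule: static 4 h at 37 °C with compound, 1 h detection; system: C. neoformans cells; benchmarks: Clomiphene as positive control; buffer or medium: fresh YPD medium; measure: luminescence rise reflecting yeast cell lysis; measured by: luminescent adenylate kinase detection reagent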
RAD54 branch – RAD54 (human) branch migration inhibition | RAD54 Holliday junction branch migration, FAM/BHQ fluorescence | inhibition, % at 10.4 µM | hit rate 0.14% among 360,000;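 active = mean normalized replicate activity at least 40 and at least half of replicates scoring 40 or more; inconclusive = only one of the two criteria met; inactive = mean below 40 and under half of replicates reaching 40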;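 also: 0% = median of neutral control wells and 100% = median of positive control wells; inhibitors cause a drop in the FAM fluorescence signal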
Target sequence (Q92698 whole entry, looked up): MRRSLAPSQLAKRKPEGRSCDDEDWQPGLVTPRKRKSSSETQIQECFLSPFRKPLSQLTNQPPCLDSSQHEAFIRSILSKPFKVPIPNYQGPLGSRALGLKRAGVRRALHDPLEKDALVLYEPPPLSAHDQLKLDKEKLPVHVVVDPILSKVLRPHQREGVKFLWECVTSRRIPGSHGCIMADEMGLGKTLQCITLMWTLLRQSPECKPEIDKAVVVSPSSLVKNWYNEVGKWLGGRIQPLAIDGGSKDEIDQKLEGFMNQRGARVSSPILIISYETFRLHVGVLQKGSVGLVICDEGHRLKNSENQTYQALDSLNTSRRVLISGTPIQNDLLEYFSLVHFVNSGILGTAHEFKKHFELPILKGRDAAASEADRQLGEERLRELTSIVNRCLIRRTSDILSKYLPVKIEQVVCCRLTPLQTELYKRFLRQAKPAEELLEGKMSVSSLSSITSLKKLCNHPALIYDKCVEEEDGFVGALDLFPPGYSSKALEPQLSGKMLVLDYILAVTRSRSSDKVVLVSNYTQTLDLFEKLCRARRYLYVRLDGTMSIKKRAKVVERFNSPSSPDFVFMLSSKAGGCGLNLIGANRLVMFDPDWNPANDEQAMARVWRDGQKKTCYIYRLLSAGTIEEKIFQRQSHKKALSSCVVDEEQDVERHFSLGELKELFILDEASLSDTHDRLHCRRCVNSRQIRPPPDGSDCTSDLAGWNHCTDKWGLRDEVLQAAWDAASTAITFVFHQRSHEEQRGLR
RAD52 anneal inh – RAD52 (human) annealing inhibition; recombinant RAD52 DNA annealing, FRET fluorescence; inhibition, % at 18.7 µM; hit rate 0.46% among 360,000; AID 651710;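 active = every replicate showing at least 50% inhibition; inconclusive = mean inhibition at least 50% but not in every replicate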
HepG2 tox – kills or reduces viability of HepG2 cells; shares compounds with rRNA inh HTS; ATP luminescence, 72 h; activity change, negative = cytotoxicity, unspecified at 26 µM; 30 tested, under 10 active;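 active = compounds whose fitted half-maximal signal-loss concentration is at most twice their highest valid dose; inconclusive = flat curve with 30 to 70% signal loss, or poor fit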
AID977621 – growth inhibition of wild-type GFP E. coli, dose response, H69 mutant RFP, cherry-pick. 1,900 tested, under 10 active. activity change, negative = inhibition at 50 µM. E. coli wild-type GFP strain growth, fluorescence, 24 h. shares compounds with rRNA inh HTS;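 active = Wild-type ribosome reporter drop at least double the humanized mutant ribosome reporter drop, growth loss under a set limit; inconclusive = no clear call, values can overlap the other calls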;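 also: wild-type GFP and H69 mutant RFP strains grown together 50/50 in each well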
AID977628 – E. coli growth inhibition, wild-type GFP versus h24 humanized RFP strain, dose response, h24 mutant RFP vs wild-type GFP, cherry-pick; shares compounds with rRNA inh HTS; E. coli WT GFP strain growth, fluorescence, 24 h; activity change, negative = inhibition at 50 µM; 1,900 tested, under 10 active; AID 977628;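 active = compound lowering the normal-ribosome reporter at least twice as much as the humanized-ribosome reporter, growth loss under a set limit; inconclusive = no clear call, values can overlap the other calls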;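 also: wild-type GFP and h24 humanized RFP strains co-cultured 1 to 1 per well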
Active calls of the source: *; ? = inconclusive; nt = not tested or not shown; ! = not confirmed by another sample.

SMILES	rRNA inh HTS	PglD inh	Cneo AK release	RAD54 branch	RAD52 anneal inh	AID977621	AID977628	others
N#Cc1ccc(C(=O)Nc2ccn(-c3ccccc3)n2)cc1	-14*	nt	nt	nt	-8	-8.6	nt
NC(=O)c1ccsc1NC(=O)COC(=O)Cc1ccc(F)cc1	-20*	-2	0	-4	-30	?	-1.7
Cc1ccc(-c2ccc3c(c2)O[C@@H](CN(C)Cc2cccc(C(=O)O)c2)[C@H](C)CN([C@@H](C)CO)S3(=O)=O)cc1	-18*	5	2	-8	-17	nt	?
O=C1CCCCC1Nc1ccc(Br)cc1 (stereo not given)	-19*	nt	nt	nt	-3	-0.88	-11
O=C(CCC1CCCN(C(=O)c2ccsc2)C1)N1CCN(c2ccccn2)CC1 (stereo not given)	-18*	3	-1	-3	-7	-3.6	-3.5
Fc1ccc(-c2nc3c(Cl)cc(C(F)(F)F)cn3c2Cc2ccsc2)cc1	-17*	nt	nt	nt	-14	-12	-6.7
O=C(O)c1cc(-c2ccc(-c3ccc(F)cc3)o2)nc2ccccc12	-38*	-1	-2	-6	-19	-13	nt
COc1ccccc1S(=O)(=O)N1C[C@@H]2N[C@H](C1)C2c1ccc(-c2ccccc2)cc1 (stereo not given in full)	-27	nt	nt	nt	45	nt	nt
Cc1cc(C)c(/C([O-])=C(/C(=S)Nc2ccc(SC(F)F)cc2)[n+]2ccccc2)cc1C	-38	8	2	-20	-24	nt	nt
C[C@@H]1CCCCO[C@@H](CN(C)S(=O)(=O)c2ccccc2)[C@H](C)CN([C@@H](C)CO)C(=O)c2cc(NC(=O)CCCN(C)C)ccc2O1	3	-1	-5	10	15	nt	nt
O=C(c1cccc(F)c1)N1CC(=O)N2[C@H](CO)[C@H](c3ccc(-c4ccccc4)cc3)[C@@H]2C1	-2	nt	nt	nt	nt	nt	nt
C[C@@H]1CN([C@H](C)CO)C(=O)c2cc(NC(=O)Nc3cccc4ccccc34)ccc2O[C@@H](C)CCCCO[C@H]1CN(C)C(=O)c1ccccc1	-4	2	0	2	-18	nt	nt
CCC1(CC)NC(=O)N(CC(=O)N2N=C(c3ccc(Cl)cc3)CC2c2ccco2)C1=O (stereo not given)	-25*	6	-2	-2	-41	4.1	?
CN(CC(=O)Nc1ccc(F)cc1)C(=O)COc1ccc([N+](=O)[O-])cc1Cl	-24*	-9	-2	-3	-7	-16	-6.8
C[C@@H]1CCCCO[C@@H](CN(C)Cc2ccc3c(c2)OCO3)[C@@H](C)CN([C@H](C)CO)C(=O)c2cc(NS(=O)(=O)c3ccc(Cl)cc3)ccc2O1	1	8	4	-4	31	nt	nt
COc1ccc(CN(C)C[C@@H]2OCCCC[C@H](C)Oc3ccc(NC(=O)NC4CCCCC4)cc3C(=O)N([C@H](C)CO)C[C@@H]2C)cc1	-4	0	-2	-10	19	nt	nt
Nc1ccccc1C#CC(=O)c1ccccc1	-23*	-1	-1	-4	-22	nt	?
c1csc(Cn2c(-c3cccs3)nc3ccccc32)c1	-13	0	nt	5	-14	nt	nt
COc1ccc(Cc2c(-c3cccc(Cl)c3)nc3ccc(Cl)cn23)c(C)c1	-19*	6	1	11	-39	?	-10
CCOC(=O)c1ccc(NC(=O)c2ccc(OC(C)C)c(OC)c2)cc1	-26*	nt	nt	nt	-9	-3.6	-7.8
CC(=O)Nc1ccn(-c2ccccc2)n1	nt	-2	-1	-3	nt	nt	nt
C[C@H](CO)N1C[C@H](C)[C@H](CN(C)S(=O)(=O)c2ccc(F)cc2)Oc2ccc(NS(=O)(=O)c3ccccc3)cc2C1=O	-1	nt	nt	nt	nt	nt	nt
O=[N+]([O-])c1ccc(NCCNCCOc2nonc2-c2ccccc2)c([N+](=O)[O-])c1	-21*	0	2	5	-12	5.6	-0.84
Cc1ccc(S(=O)(=O)N[C@@H]2C=C[C@H](CC(=O)N3CCC(Cc4ccccc4)CC3)O[C@@H]2CO)cc1	0	0	76	-5	-4	nt	nt
NS(=O)(=O)c1ccc(CCNC(=O)CCCCCNc2nc(=S)[nH]c3ccccc23)cc1	-22*	nt	nt	nt	-4	-10	-11
SMILES	rRNA inh HTS	PglD inh	Cneo AK release	RAD54 branch	RAD52 anneal inh	AID977621	AID977628	others
O=C(CSc1nnc(-c2ccccc2F)n1C1CC1)Nc1cccnc1Cl	-16*	6	-4	5	9	-8.9	-6.6
Cc1ccc(NC(=O)c2c(C)noc2-c2snnc2C)cc1	-22*	nt	nt	nt	-7	nt	?
O=C1N2c3ccccc3CCc3cccc(c32)C1(O)C(F)(F)F (stereo not given)	-17*	3	-3	4	0	-14	nt
COc1cccc(C(=O)Nc2nnc(S(=O)(=O)N(C)Cc3ccccc3)s2)c1	-23*	-2	14	-14	-12	-17	-18
COc1ccc2c3c(n(C)c2c1)[C@H](CO)N(C(=O)Cc1ccccc1)CC31CN(C(=O)Cc2ccccc2)C1	-3	nt	nt	nt	-43	nt	nt
CCCC(=O)N1CCC2(CC1)CN(S(=O)(=O)c1ccc(C)cc1)[C@@H](CO)c1[nH]c3cc(OC)ccc3c12	-4	nt	nt	nt	nt	nt	nt
CC(CNc1ccc(Cl)cc1)(CNc1ccc(Cl)cc1)[N+](=O)[O-]	-20*	1	-1	3	-11	?	?	HepG2 tox=16
COc1cc2c(cc1OC)CN(CC(=O)Nc1ccccc1SC)CC2	-20*	nt	nt	nt	-40	0.48	-7
C=CCn1c(C)cc(C(=O)CSc2nnc(C3CC3)n2C2CC2)c1C	-20*	-2	-4	6	-8	-20	nt
N#Cc1ccc(-c2ccc(C3[C@H]4CNC[C@@H]3N4S(=O)(=O)c3ccc(-c4ccccc4)cc3)cc2)cc1 (stereo not given in full)	-18*	nt	nt	nt	82*	-5.4	nt
C[C@H]1CCCCO[C@H](CN(C)C(=O)Nc2cccc3ccccc23)[C@@H](C)CN([C@@H](C)CO)C(=O)c2cc(NC(=O)Nc3cccc4ccccc34)ccc2O1	0	0	1	-6	14	nt	nt
CCc1nc2ccccc2c(C(=O)O)c1C	nt	-2	4	-1	nt	nt	nt
CC(C)(C)NC(=O)C(c1ccncc1)N(Cc1ccc(F)cc1)C(=O)c1ccc(-c2ccccc2)[nH]1 (stereo not given)	-21*	nt	nt	nt	-52	10	1.3
CC(=O)N1[C@@H](CO)[C@@H](c2ccccc2)C12CN(C(=O)c1ccccc1)C2	0	nt	nt	nt	3	nt	nt
Cc1ccc(CCN2C(=O)c3ccccc3C2C(=O)NCc2cccnc2)cc1 (stereo not given)	-38*	6	-3	-6	-5	7.8	?
CO[C@H]1CN(C)C(=O)c2cc(NS(=O)(=O)c3ccccc3C)ccc2OC[C@H](C)NC[C@@H]1C	4	-3	-2	-1	-2	nt	nt
C[C@@H]1CN([C@@H](C)CO)C(=O)c2cc(NC(=O)CCCCCC(=O)Nc3ccccc3N)ccc2O[C@@H]1CN(C)S(C)(=O)=O	2	nt	nt	nt	8	nt	nt

Assay outcomes from PubChem.
